The entries come from a sample that favours hits as a whole.
GASC1 inh = KDM4C (human) demethylase inhibition | GST-KDM4C 2-372, H3K9me3 peptide, LANCE TR-FRET | inhibition, % at 12.5 µM | 0.15% of 96,000 active | AID 720574;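 active = mean replicate inhibition above about 25%, with at least 55% of replicates also reaching it, limit read from the data, passing the limit was not always enough; inconclusive = only one of those two conditions met; inactive = neither condition met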
Target sequence (Q9H3R0 2-372 limits assumed): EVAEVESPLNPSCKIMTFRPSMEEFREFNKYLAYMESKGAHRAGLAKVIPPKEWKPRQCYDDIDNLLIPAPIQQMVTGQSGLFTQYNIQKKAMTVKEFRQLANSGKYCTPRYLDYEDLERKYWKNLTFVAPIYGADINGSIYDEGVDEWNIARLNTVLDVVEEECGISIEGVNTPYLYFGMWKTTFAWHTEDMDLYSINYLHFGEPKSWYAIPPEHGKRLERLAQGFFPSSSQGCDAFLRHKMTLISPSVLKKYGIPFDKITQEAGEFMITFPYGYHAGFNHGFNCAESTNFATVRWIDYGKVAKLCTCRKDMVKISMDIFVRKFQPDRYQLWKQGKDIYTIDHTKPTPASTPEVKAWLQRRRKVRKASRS
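Material: GST-tagged GASC-1 (JMJD2C) catalytic fragment, aa 2-372 / Quantity: enzyme final amount 10 nM / Medium: HEPES buffer, pH 7.5, plus ascorbate / Doses: one test concentration per compound / Incubation: 30 min reaction, 60 min detection, RT / Measured by: LANCE TR-FRET / Read-out: inhibition from TR-FRET ratio decrease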
IDH1 mut inh = IDH1 R132H (human) inhibition | O75874 | IDH1 R132H reductase, diaphorase/resazurin fluorescence, 60 min | 0.18% of 70,000 active | AID 624101 | inhibition, % at 10 µM; in the data active = inhibition above about 34%; inconclusive = no clear call, values can overlap the other calls; inactive = below about 11%;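 also: 0% = DMSO and 100% = no enzyme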
T cruzi growth-1 = T. cruzi proliferation inhibition. T. cruzi beta-gal in NIH3T3, GalScreen luminescence, 90 h. inhibition, % at 8.34 µM. 5.9% of 77,000 active. AID 624255;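 active = mean inhibition above about 93%, with at least 55% of replicates each passing it, limit read from the data, passing the limit was not always enough; inconclusive = only one of those two conditions holds; inactive = neither condition holds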
T cruzi growth-2 = Trypanosoma cruzi proliferation inhibition. shares compounds with T cruzi growth-1. T. cruzi beta-gal in NIH3T3, GalScreen luminescence, 90 h. inhibition, % at 8.35 µM. 72% of 5,600 active;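 active = mean replicate inhibition above about 95% and at least 55% of replicates individually reaching it, limit read from the data; inconclusive = only one of the two criteria is met; inactive = neither criterion is met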
T cruzi growth-3 = blocks T. cruzi growth in NIH3T3 host cells; shares compounds with T cruzi growth-1; inhibition, % at 2.09 µM; T. cruzi beta-gal in NIH3T3, GalScreen luminescence, 90 h; 21% of 5,600 active;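 active = mean inhibition above about 95%, with at least 55% of replicates also reaching it, limit read from the data; inconclusive = meets just one of the two conditions; inactive = meets neither condition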;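 also: plate controls were neutral control median for no effect and positive control median for full effect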
NIH3T3 tox = NIH/3T3 (mouse) viability loss. cytotoxicity (signal decrease), % at 8.35 µM. shares compounds with T cruzi growth-1. NIH/3T3 viability, CellTiter-Glo ATP luminescence, 90 h. 14% of 5,600 active;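 active = mean signal decrease across replicates above about 35% based on untreated-well scatter, with enough replicates individually passing, limit read from the data; inconclusive = no rule stated though some were filed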;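 also: 0% = median of neutral control wells and 100% = median of positive control wells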
NIH3T3 tox 2 = cytotoxicity in mouse NIH/3T3 fibroblasts | AID 651744 | NIH/3T3 viability, CellTiter-Glo ATP luminescence, 90 h | 56% of 5,600 active | inhibition, % at 24.9 µM | shares compounds with T cruzi growth-1;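 active = mean loss of cell viability signal at or above a set limit, and enough replicates individually reaching it; inconclusive = meets only the mean limit or only the replicate share; inactive = meets neither condition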;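 also: 0% = median of neutral control wells and 100% = median of positive control wells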
The depositor's hits bear a star; u = inconclusive; x = no result given.

SMILES	GASC1 inh	IDH1 mut inh	T cruzi growth-1	T cruzi growth-2	T cruzi growth-3	NIH3T3 tox	NIH3T3 tox 2
CN1c2ccc(-c3ccc(F)cc3)cc2[C@H]2[C@H](CCN2C(=O)Cc2ccccn2)[C@@H]1CO	2	x	u	110*	54	-36	-7
COc1ccc(CCNC(=O)C(=O)c2c(-c3ccccc3)[nH]c3ccccc23)cc1OC	x	0	x	x	x	x	x
O=S(=O)(Cc1ccccc1)N1CCCCN2[C@H](CO)[C@@H](c3ccc(C#Cc4ccccc4)cc3)[C@@H]2C1	-3	x	92	x	x	x	x
COc1ccc(C#Cc2ccc([C@@H]3[C@@H](CO)N4CCCCN(S(=O)(=O)c5ccccc5)C[C@H]34)cc2)cc1	-2	x	67	x	x	x	x
COc1ccc(S(=O)(=O)N(C)C[C@@H]2OCCCC[C@H](C)Oc3ccc(NS(=O)(=O)c4ccc(F)cc4)cc3C(=O)N([C@@H](C)CO)C[C@H]2C)cc1	-1	x	105*	109*	40	-15	5
C[C@H]1CCCCO[C@@H](CN(C)S(=O)(=O)c2ccccc2)[C@@H](C)CN([C@@H](C)CO)C(=O)c2cc(NS(=O)(=O)c3ccccc3)ccc2O1	1	0	52	x	x	x	x
COc1ccc(-n2c(SCC(=O)Nc3ccc(C)c(Cl)c3)nnc2-c2ccncc2)cc1	x	0	x	x	x	x	x
CCCN(C)C[C@@H]1Oc2cc(C#Cc3cccc(F)c3)ccc2S(=O)(=O)N([C@@H](C)CO)C[C@H]1C	-1	0	116*	110*	10	4	104*
CN(C)C(=O)c1cccc(-c2ccc([C@@H]3[C@@H](CO)N4CCCCN(S(C)(=O)=O)C[C@H]34)cc2)c1	0	x	-30	x	x	x	x
COC(=O)c1c(NC(=O)CCN2C(=O)c3ccccc3C2=O)sc(C)c1-c1ccccc1	x	0	x	x	x	x	x
Cc1noc(C)c1S(=O)(=O)Nc1ccc2c(c1)C(=O)N([C@H](C)CO)C[C@H](C)[C@H](CN(C)Cc1ccc(C(=O)Nc3ccccc3N)cc1)O2	-1	x	x	x	x	x	x
OC[C@@H]1[C@@H](c2ccc(-c3ccc(F)cc3)cc2)[C@H]2CN(CCC(F)(F)F)CCCCN12	-1	x	104*	96*	103*	96*	105*
CCCNC(=O)[C@H]1[C@H](CO)[C@H]2Cn3c(cccc3=O)[C@H]2N1CC1CCCCC1	2	x	10	x	x	x	x
COc1ccc(C#Cc2ccc3c(c2)[C@H]2[C@H](CCN2C(=O)C2CC2)[C@@H](CO)N3)cc1	-3	x	116*	93	36	7	14
C[C@@H]1CN([C@H](C)CO)C(=O)Cc2cc(NS(=O)(=O)c3ccc(F)cc3)ccc2O[C@@H]1CN(C)Cc1ccccc1	0	1	88	x	x	x	x
CCOc1ccccc1NC(=O)CSc1nnc(-c2ccco2)n1C	x	0	x	x	x	x	x
C[C@H](CO)N1C[C@H](C)[C@H](CN(C)S(=O)(=O)c2cccs2)Oc2ncc(C#Cc3ccc(F)cc3)cc2C1=O	-4	0	112*	106*	78	23	22
C/C=C/c1cnc2c(c1)C(=O)N([C@H](C)CO)C[C@@H](C)[C@@H](CN(C)Cc1ccc(F)cc1)O2	-2	0	119*	u	-21	-5	u
COc1cccc(NC(=O)N(C)C[C@@H]2Oc3ncc(C#Cc4ccccc4)cc3C(=O)N([C@@H](C)CO)C[C@H]2C)c1	x	x	118*	111*	103*	6	3
C[C@@H]1CCCCO[C@@H](CN(C)C(=O)Nc2ccc(C(F)(F)F)cc2)[C@H](C)CN([C@@H](C)CO)C(=O)c2cc(NC(=O)CCC(F)(F)F)ccc2O1	0	-1	101*	106*	35	25	7
CCC(=O)N(Cc1cc2ccccc2[nH]c1=O)c1cccc(C)c1	x	0	x	x	x	x	x
CCOC(=O)C1C(=O)C(=O)Nc2ccccc21 (stereo unspecified)	x	1	x	x	x	x	x
CCN1CCOC(CC(=O)Nc2cc(C(=O)OC)cc(C(=O)OC)c2)C1=O (stereo unspecified)	x	0	x	x	x	x	x
CS(=O)(=O)N(CC(=O)Nc1ccc(Br)cc1)c1ccc2c(c1)OCCO2	x	0	x	x	x	x	x
C[C@@H]1CCCCO[C@@H](CN(C)C(=O)Nc2ccccc2)[C@H](C)CN([C@H](C)CO)C(=O)c2cc(NS(=O)(=O)c3ccc(Cl)cc3)ccc2O1	0	x	43	x	x	x	x
SMILES	GASC1 inh	IDH1 mut inh	T cruzi growth-1	T cruzi growth-2	T cruzi growth-3	NIH3T3 tox	NIH3T3 tox 2
O=C(Nc1ccc(F)cc1)N1CCCCN2[C@H](CO)[C@H](c3ccc(C#Cc4ccccc4)cc3)[C@@H]2C1	-3	x	19	x	x	x	x
COC(=O)c1c(NC(=S)Nc2nc(C)cc(C)n2)sc2c1CCC2	x	0	x	x	x	x	x
C[C@H]1[C@H]2OC3=C(C(=O)OC3(C)O)C(=O)[C@]1(C)[C@H]1CCCC[C@]1(O)[C@H]2O (stereo partly specified)	x	0	x	x	x	x	x
CCC1CCc2nc(SCC(=O)Nc3cccc(OC)c3)c(C#N)c(C(F)(F)F)c2C1 (stereo unspecified)	x	0	x	x	x	x	x
Cc1cccc(-n2c(N)cc(=O)nc2SCC(=O)Nc2sc3c(c2C#N)CCCCCC3)c1	x	1	x	x	x	x	x
Cc1nc(SCC(=O)c2ccccc2)c(C#N)c(-c2cccc(Cl)c2)c1C(=O)Nc1ccccc1	x	0	x	x	x	x	x
C[C@H](CO)N1C[C@H](C)[C@@H](CN(C)C(=O)Nc2cccc3ccccc23)OCCCC[C@H](C)Oc2ccc(NS(=O)(=O)c3cccs3)cc2C1=O	-2	x	102*	106*	56	-20	-24
COc1cccc(S(=O)(=O)N(C)C[C@@H]2Oc3ncc(-c4cc5ccccc5o4)cc3C(=O)N([C@H](C)CO)C[C@@H]2C)c1	-4	0	109*	104*	73	39*	16
O=C(Nc1ccccc1)N1CCCCN2[C@H](CO)[C@@H](c3ccc(C#CC4CC4)cc3)[C@@H]2C1	0	x	86	x	x	x	x
CC(=O)N1CCCCN2[C@H](CO)[C@H](c3ccc(-c4ccccc4)cc3)[C@H]2C1	1	x	61	x	x	x	x
C[C@H](CO)N1C[C@H](C)[C@H](CN(C)C(=O)c2ccccc2)OCCCC[C@H](C)Oc2ccc(NC(=O)CCCCCC(=O)Nc3ccccc3N)cc2C1=O	1	x	100*	108*	u	-7	-39

Screening data as filed in PubChem.
